Assay [1] has as its system Bacillus subtilis. Put plainly: Inhibition of Protein biosynthesis in Bacillus subtilis 1S34 assessed as induction in biosensor yheI promoter-luciferase reporter signal relative to untreated control. The format is functional. A digest of the protocol: (§1)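 B. subtilis biosensor strains carry stress-responsive promoter-reporter constructs (parent 1S34). Value is the maximum reporter signal induced, as a ratio to the signal in noninduced control cultures.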
(In a reporter assay the amount or activity of a reporter protein is the signal.)

Assay [2] deals with Staphylococcus aureus. The experiment in a line: Induction of membrane potential loss in Staphylococcus aureus SH1000 at 4 times MIC after 10 mins by DIS3 fluorescence assay. The format is functional. A digest of the protocol: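 Membrane potential measured with the fluorescent dye DiSc3(5) after S. aureus SH1000 was exposed to 4× MIC of compound for 10 min; expressed relative to the drug-free control (100%).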

The test system of assay [3] is Bacillus subtilis. Put plainly: Antibacterial activity against Bacillus subtilis 1S34 by microdilution method. The format is functional. A digest of the protocol: (§2)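 MICs by broth microdilution in Mueller-Hinton broth following British Society for Antimicrobial Chemotherapy guidelines; where used, polymyxin B nonapeptide (4 μg/ml) was added together with the compound.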
A general note: In broth dilution the organism is exposed to a series of concentrations in liquid medium.

Assay [4] is filed under the species Bos taurus. Put plainly: Inhibition of bovine Chymotrypsin at 100 uM. A digest of the protocol:
(§3)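 Bovine chymotrypsin and porcine malate dehydrogenase specificity screens with compound at 100 μM; percent inhibition of enzyme activity.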

For assay [5], the system named is Staphylococcus aureus. The experiment in a line: Induction of membrane integrity loss in Staphylococcus aureus SH1000 at 4 times MIC after 10 mins by BacLight assay. The format is functional. A digest of the protocol:
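Membrane integrity measured by BacLight fluorescence after S. aureus SH1000 was exposed to 4× MIC of compound for 10 min; expressed relative to the drug-free control (100%).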

A short description of assay [6]: Inhibition of Escherichia coli RNA polymerase using Kool NC-45 universal RNA polymerase template. A digest of the protocol:
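In vitro E. coli RNA polymerase assay using the Kool NC-45 universal RNA polymerase template; IC50 determined.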

The test system of assay [7] is Bacillus subtilis. Put plainly: Inhibition of RNA biosynthesis in Bacillus subtilis 1S34 assessed as induction in biosensor yvgS promoter-luciferase reporter signal relative to untreated control. The format is functional. A digest of the protocol:
as §1

Assay [8] concerns Escherichia coli. Put plainly: Antibacterial activity against AcrAB-deficient Escherichia coli SM1411 by microdilution method. The format is functional. A digest of the protocol: as §2
The test system of assay [9] is Escherichia coli. The experiment in a line: Antibacterial activity against Escherichia coli 1411 by microdilution method in presence of 4 ug/ml PMBN. It counts as functional. A digest of the protocol:
as §2

Assay [10] concerns Bacillus subtilis. Put plainly: Inhibition of DNA biosynthesis in Bacillus subtilis 1S34 assessed as induction in biosensor yorB promoter-luciferase reporter signal relative to untreated control. It counts as functional. A digest of the protocol: as §1
Assay [11] deals with Escherichia coli. The experiment in a line: Antibacterial activity against Escherichia coli 1411 by microdilution method. It counts as functional. A digest of the protocol: as §2
For assay [12], the species on record is Sus scrofa. Put plainly: Inhibition of pig Malate dehydrogenase at 100 uM. A digest of the protocol:
as §3

For assay [13], the system named is Bacillus subtilis. Put plainly: Inhibition of Cell envelope biosynthesis in Bacillus subtilis 1S34 assessed as induction in biosensor ypuA promoter-luciferase reporter signal relative to untreated control. It counts as functional. A digest of the protocol:
as §1

Assay [14] relates to Bacillus subtilis. Put plainly: Inhibition of Fatty acid biosynthesis in Bacillus subtilis 1S34 assessed as induction in biosensor fabHB promoter-luciferase reporter signal relative to untreated control. It counts as functional. A digest of the protocol:
as §1

For assay [15], the system named is Staphylococcus aureus. The experiment in a line: Antibacterial activity against Staphylococcus aureus SH1000 by microdilution method. The format is functional. A digest of the protocol:
as §2

The species entered for assay [16] is Bos taurus. Put plainly: Inhibition of bovine Chymotrypsin at 0.0472 uM.
For assay [17], the species on record is Sus scrofa. Put plainly: Inhibition of pig Malate dehydrogenase at 0.0472 uM.
The test system of assay [18] is Staphylococcus epidermidis. Put plainly: Antibacterial activity against Staphylococcus epidermidis ATCC 11047 by microdilution method. It counts as functional. A digest of the protocol: as §2

Data on six molecules can be found in ChEMBL document CHEMBL1687774, “Furanyl-rhodanines are unattractive drug candidates for development as inhibitors of bacterial RNA polymerase” (Antimicrob Agents Chemother, 2010).

In brackets after ≈: the same amount, converted by molar mass. Bounds are passed on as bounds.

On to `O=C1NC(=S)S/C1=C\c1ccc([N+](=O)[O-])o1`, for which the “fold change (FC)” value in the assay with Bacillus subtilis [1] stood at 1.3; in the assay on Bacillus subtilis [7], 1.3; in the assay with Bacillus subtilis [10] it was 8; in the assay with Bacillus subtilis [13], 1; in the assay on Bacillus subtilis [14] it was 1.4. Also, the Activity is reported as 104.8% in the assay on Staphylococcus aureus [2] and 82.8% in the assay with Staphylococcus aureus [5]. Moreover, the MIC (as a rule, the least concentration at which growth counts as inhibited) is 1 µg/mL (≈ 3.9 µM) in the assay with Bacillus subtilis [3]; 16 µg/mL (≈ 62.4 µM) against Escherichia coli [8]; 2 µg/mL in the assay on Escherichia coli [9]; 16 µg/mL (≈ 62.4 µM) against Escherichia coli [11]; 4 µg/mL (≈ 15.6 µM) in the assay with Staphylococcus aureus [15]. For the same molecule, the inhibition (usually the change of the read-out against control, counted positive when it falls) in the assay listed under Bos taurus [4] was 49.4%; in the assay listed under Sus scrofa [12], 99.7%. In assay [6], the half-maximal inhibitory concentration (IC50) (usually the point on the concentration scale where inhibition reaches its midpoint) was 32.2 µM.

Regarding `O=C(O)CCCN1C(=O)/C(=C/c2ccc(-c3cccc(Cl)c3)o2)SC1=S`, the “fold change (FC)” value in the assay on Bacillus subtilis [1] came to 1.2; in the assay with Bacillus subtilis [7] it was 1; in the assay with Bacillus subtilis [10], 1.1; with Bacillus subtilis [13] it was 1; in the assay with Bacillus subtilis [14], 0.9. Moreover, the Activity is listed as 43.1% in the assay on Staphylococcus aureus [2] and 27.3% in the assay on Staphylococcus aureus [5]. The minimum inhibitory concentration (MIC) in the assay on Bacillus subtilis [3] was 1 µg/mL (≈ 2.45 µM); against Escherichia coli [8], more than 128 µg/mL; in the assay on Escherichia coli [9], 16 µg/mL; in the assay on Escherichia coli [11] it was more than 128 µg/mL; against Staphylococcus aureus [15], 4 µg/mL (≈ 9.81 µM). Also, the inhibition in the assay listed under Bos taurus [4] is 96.7%; in the assay filed under Sus scrofa [12], 88.1%. This molecule also came in with a concentration for half-maximal inhibition (IC50) in assay [6] of 16.3 µM.

In [6], `CO[C@H]1/C=C/O[C@@]2(C)Oc3c(C)c(O)c4c(O)c(c(/C=N/N5CCN(C)CC5)c(O)c4c3C2=O)NC(=O)/C(C)=C\C=C\[C@H](C)[C@H](O)[C@@H](C)[C@@H](O)[C@@H](C)[C@H](OC(C)=O)[C@@H]1C` [RIFAMPIN] displayed a half-maximal inhibitory concentration (IC50) of 0.0115 µM. Besides, the inhibition in the assay listed under Bos taurus [16] was determined as 7.8%; in the assay listed under Sus scrofa [17], 8.3%.

For `C/C=C/C/C=C(\C)C(O)CC/C(C)=C/C=C(\C)C(=O)c1c(O)cc([C@H](C)CC/C=C/NC(=O)OC)oc1=O` (some centres undefined) [CORALLOPYRONIN A], in assay [6], the IC50 came out at 0.726 µM.

As to `C=CCN1C(=O)/C(=C/c2ccc(-c3ccc(C(=O)O)cc3)o2)SC1=S`, the MIC (against Bacillus subtilis [3]; in the assay on Escherichia coli [8]; with Escherichia coli [9]; in [18]; against Escherichia coli [11]; against Staphylococcus aureus [15]) was more than 256 µg/mL each time. Further, the inhibition was 67.4% in the assay listed under Bos taurus [4] and 96.3% in the assay listed under Sus scrofa [12]. For the same molecule, the concentration for half-maximal inhibition (IC50) in assay [6] was 37.3 µM.

Turning to `CO[C@H]1/C=C/O[C@@]2(C)Oc3c(C)c(O)c4c(O)c(cc(O)c4c3C2=O)NC(=O)/C(C)=C\C=C\[C@H](C)[C@H](O)[C@@H](C)[C@@H](O)[C@@H](C)[C@H](OC(C)=O)[C@@H]1C` [RIFAMYCIN], in [6], the midpoint of inhibition, the IC50, lay at 0.0086 µM.
